ChEMBL document CHEMBL4613248, “Twelfth-Position Deuteration of Nevirapine Reduces 12-Hydroxy-Nevirapine Formation and Nevirapine-Induced Hepatocyte Death” (J Med Chem, 2020)
Each block holds one compound with its values, some of them ahead of it.

Tests used:
[1] = Drug metabolism in C57BL/6J mouse primary hepatocytes assessed as Cytochrome P450-mediated formation of 8-OHNVP at 10 uM incubated for 24 hrs by uHPLC-MS analysis; assay type: ADME, cell-based
In short: (§1)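 Fresh hepatocytes from male C57BL/6J mice (8–13 weeks), adhered overnight, then 10 μM substrate or vehicle (0.1% DMSO) for 24 h. Medium extracted with acetonitrile (50% final), dried, reconstituted in methanol; uHPLC-Orbitrap targeted SIM plus PRM (monooxygenated metabolites) or high-resolution ions (O-glucuronides, 459.1510/462.1700 ±5 ppm); four experimental replicates.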

Cytochrome P450 [2] = assay: Drug metabolism in human liver microsomes assessed as Cytochrome P450-mediated formation of 3-OHNVP formation at 5 to 400 uM in presence of NADPH regenerating reagents by uHPLC-MS/MS analysis; assay type: ADME
In short: (§2)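 Pooled human liver microsomes (2.5 mg/mL) with NADPH-regenerating system, substrate 5–400 μM, 30 min at 37 °C, 0.1% DMSO (0.2% at 400 μM); 2- and 3-OH metabolites by uHPLC-MS/MS Orbitrap; three replicates, mean ± SD.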

Cytochrome P450 [3] = assay: Drug metabolism in human liver microsomes assessed as Cytochrome P450-mediated formation of 2-OHNVP formation at 5 to 400 uM in presence of NADPH regenerating reagents by uHPLC-MS/MS analysis; assay type: ADME; in short: as §2
Cytochrome P450 [4] = assay: Drug metabolism in human primary hepatocytes assessed as Cytochrome P450-mediated formation of 3-OHNVP at 10 uM incubated for 24 to 48 hrs by uHPLC-MS analysis; assay type: ADME, cell-based
In short: (§3)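 Cryoplateable pooled human hepatocytes (10 mixed-sex donors per pool, three lots), adhered overnight, then 10 μM substrate or vehicle (0.1% DMSO) for 24 or 48 h in InVitroGRO CP medium. Medium extracted with 50% acetonitrile, dried, reconstituted in methanol; uHPLC-Orbitrap MS/MS for monooxygenated metabolites, high-resolution MS for O-glucuronide.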

[5] = Drug metabolism in human assessed as formation of 12-OH-NVP; assay type: ADME
[6] = Drug metabolism in C57BL/6J mouse primary hepatocytes assessed as Cytochrome P450-mediated formation of 2-OHNVP at 10 uM incubated for 24 hrs by uHPLC-MS analysis; assay type: ADME, cell-based; in short: as §1
Cytochrome P450 [7] = assay: Drug metabolism in human primary hepatocytes assessed as Cytochrome P450-mediated formation of 2-OHNVP at 10 uM incubated for 24 to 48 hrs by uHPLC-MS analysis; assay type: ADME, cell-based; in short: as §3
[8] = Drug metabolism in C57BL/6J mouse primary hepatocytes assessed as Cytochrome P450-mediated formation of 3-OHNVP at 10 uM incubated for 24 hrs by uHPLC-MS analysis; assay type: ADME, cell-based; in short: as §1
[9] = Drug metabolism in C57BL/6J mouse primary hepatocytes assessed as 12-O-GlucD2NVP metabolite formation at 10 uM incubated for 24 hrs by uHPLC-MS analysis; assay type: ADME, cell-based, Hepatocyte; in short: as §1
[10] = Drug metabolism in human primary hepatocytes assessed as O-GlucNVP metabolite formation at 10 uM incubated for 24 hrs by uHPLC-MS analysis; assay type: ADME, cell-based, Hepatocyte; in short: as §3
Cytochrome P450 [11] = assay: Drug metabolism in human liver microsomes assessed as Cytochrome P450-mediated formation of 12-OHNVP by measuring Kcat/Km ratio in presence of NADPH regenerating reagents by uHPLC-MS/MS analysis
In short: (§4)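 Pooled human liver microsomes (2.5 mg/mL) in potassium phosphate; substrate (1–400 μM) prewarmed 5 min at 37 °C with NADPH-regenerating system, started with microsomes, 30 min at 37 °C. 12-OH product quantified by uHPLC-MS/MS Orbitrap against 12-OHNVP standard curve made in microsomes without NADPH. Kcat/Km taken as slope of linear rate vs substrate fit at nonsaturating 0–50 μM.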

[12] = Plasma concentration in human; assay type: ADME, cell-free
Cytochrome P450 [13] = assay: Drug metabolism in human liver microsomes assessed as Cytochrome P450-mediated formation of 12-OHNVP at 1 to 400 uM in presence of NADPH regenerating reagents by uHPLC-MS/MS analysis; assay type: ADME; in short: as §4
[14] = Drug metabolism in C57BL/6J mouse primary hepatocytes assessed as O-GlucNVP metabolite formation at 10 uM incubated for 24 hrs by uHPLC-MS analysis; assay type: ADME, cell-based, Hepatocyte; in short: as §1
[15] = Drug metabolism in C57BL/6J mouse primary hepatocytes assessed as Cytochrome P450-mediated formation of 12-OHNVP at 10 uM incubated for 24 hrs by uHPLC-MS analysis; assay type: ADME, cell-based; in short: as §1
Hepatocyte = assay: Toxicity in C57BL/6J mouse primary hepatocytes assessed as reduction in cell viability by measuring EtBr-positive cell nuclei level at 400 uM incubated for 8 hrs by EtBr/AcrO staining based assay (reference value: 19%)
In short: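 Fresh male C57BL/6J mouse hepatocytes on collagen-coated coverslips, 400 μM compound or vehicle (0.2% DMSO) for 8 h; 10 μM staurosporine as positive control. Ethidium bromide/acridine orange costaining, imaging, percentage of EtBr-positive nuclei scored as dead cells; unpaired two-tailed t test.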

Cytochrome P450 [16] = assay: Drug level in human primary hepatocytes treated with 10 uM NVP assessed as Cytochrome P450-mediated compound formation incubated for 24 hrs by uHPLC-MS analysis; assay type: ADME, cell-based
In short: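 Cryoplateable pooled human hepatocytes (10 mixed-sex donors per lot, three lots), ≥90% viable on plating, adhered overnight, then dosed in fresh InVitroGRO CP medium with antibiotics (vehicle 0.1% DMSO) for 24 h, 12-well format. Medium extracted by acetonitrile precipitation (final 50%), dried, reconstituted in methanol; 2-, 3- and 12-OH metabolites quantified by uHPLC-MS/MS on Orbitrap.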

[17] = Drug level in C57BL/6J mouse primary hepatocytes treated with 10 uM NVP assessed as Cytochrome P450-mediated compound formation incubated for 24 hrs by uHPLC-MS analysis; assay type: ADME, cell-based
In short: (§5)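 Fresh hepatocytes from male C57BL/6J mice (8–13 weeks), ≥85% viable on plating, adhered overnight, then given fresh medium with compound (final 0.1% DMSO vehicle) for 24 h in 12-well format. Culture medium deproteinized with acetonitrile (final 50%), dried, reconstituted in methanol; monooxygenated metabolites (2-, 3-, 12-OH) measured by uHPLC-MS/MS on Orbitrap. Four experimental replicates.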

[18] = Drug level in C57BL/6J mouse primary hepatocytes treated with 10 uM 2-D3NVP assessed as Cytochrome P450-mediated compound formation incubated for 24 hrs by uHPLC-MS analysis; assay type: ADME, cell-based; details: in the assay text read “12-D3NVP” for “2-D3NVP”; in short: as §5

Structure (SMILES): Cc1ccnc2c1NC(=O)c1cccnc1N2C1CC1 [NEVIRAPINE]
Drug metabolism [1]: Metabolite_Notdetected | Drug metabolism (Cytochrome P450 [2]): Metabolite_Detected | Drug metabolism (Cytochrome P450 [3]): Metabolite_Detected | Drug metabolism (Cytochrome P450 [4]): Metabolite_Detected | Drug metabolism [5]: 1.3 µM | Drug metabolism [6]: Metabolite_Detected | Drug metabolism (Cytochrome P450 [7]): Metabolite_Detected | Drug metabolism [8]: Metabolite_Detected | Drug metabolism [9]: Metabolite_Notdetected | Drug metabolism [10]: Metabolite_Detected | Kcat/Km (Cytochrome P450 [11]): 1.4 M⁻¹ s⁻¹ | concentration [12]: 16 µM | Drug metabolism (Cytochrome P450 [13]): Metabolite_Detected | Drug metabolism [14]: Metabolite_Detected | Drug metabolism [15]: Metabolite_Detected | Activity (Hepatocyte): 52.6%

Drug uptake (Cytochrome P450 [16]): Metabolite_Detected | Drug uptake [17]: Metabolite_Detected
Structure (SMILES): Cc1cc(O)nc2c1NC(=O)c1cccnc1N2C1CC1

Drug uptake [18]: Metabolite_Detected
Structure (SMILES): [2H]C([2H])([2H])c1cc(O)nc2c1NC(=O)c1cccnc1N2C1CC1

Drug uptake [18]: Metabolite_Detected
Structure (SMILES): [2H]C([2H])(O)c1ccnc2c1NC(=O)c1cccnc1N2C1CC1

Drug uptake [17]: Metabolite_Detected
Structure (SMILES): O=C1Nc2c(CO)ccnc2N(C2CC2)c2ncccc21

Drug uptake [18]: Metabolite_Detected
Structure (SMILES): [2H]C([2H])([2H])c1c(O)cnc2c1NC(=O)c1cccnc1N2C1CC1

Drug uptake (Cytochrome P450 [16]): Metabolite_Detected | Drug uptake [17]: Metabolite_Detected
Structure (SMILES): Cc1c(O)cnc2c1NC(=O)c1cccnc1N2C1CC1
